High-throughput results as filed in PubChem.
Cneo AK release: Cryptococcus neoformans cell lysis inducers, primary screen, AK release luminescence, single concentration | C. neoformans lysis, adenylate kinase release luminescence, 4 h; normalised: neutral wells 0, clomiphene wells 100 | lysis activity, % at 15 µM | 360,000 compounds, 0.2% hits;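 active = mean lysis activity across replicates of at least 80%, whatever share of replicates individually reach that level; inactive = mean lysis activity below 80%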
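Test system: log-phase Cryptococcus neoformans yeast cells. Input: 5 × 10^6 yeast cells/mL. Medium: fresh YPD growth medium. Doses: single dose. Incubation: static 4 h at 37 °C with compound, 1 h detection. Measured by: luminescent adenylate kinase detection reagent. Read-out: signal increase indicating cell lysis. Benchmarks: Clomiphene.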
DENV2 CPE rescue: inhibitors of DENV2 cytopathic effect, primary screen, cell-based, plate reader, single concentration. DENV2-infected cells, cytopathic effect rescue. CPE inhibition, % at 9.99 µM. 350,000 compounds, 1.7% hits. AID 651640, 2012; in the data active = CPE inhibition above about 20%, passing the limit was not always enough; inconclusive = no clear call, values can overlap the other calls; tested in BHK-21 cells
F508del corr: F508del CFTR correction, initial screen, CFBE line, single point. CFBE cells, YFP halide quenching; stimulated with forskolin plus potentiator P3; % fluorescence drop versus neutral controls. activity (quench increase), % at 7.58 µM. 350,000 compounds, 0.36% hits;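 active = mean added fluorescence quench of at least 8% versus neutral control, with both replicates also reaching 8%; inconclusive = only one of the mean or replicate conditions met; inactive = mean below 8% and not both replicates reaching 8%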;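 also: cells transiently co-express mutant CFTR-F508del with the halide-sensitive YFP; corrector assay measuring rescue of mutant channel to the surface after 24 h compound exposure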
Xi reactivation: activators of inactive X chromosome reactivation, primary screen, imaging, XiGFP fibroblasts, GFP high-content imaging, set 2. 360,000 compounds, 0.055% hits. activation, % at 7.58 µM. XiGFP mouse fibroblasts, % GFP-positive cells imaging, 3 d; cells co-treated with 5-aza-dC sensitizer; scaled so ellipticine positive control = 100%;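 active = mean normalized replicate activation at least 10% and every replicate at or above 10%; inconclusive = only one of the two criteria met; inactive = mean below 10% and not all replicates reach 10%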
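Assay system: SV40-immortalized XiGFP fibroblast cells, line 68-5-11; buffer or medium: DMEM plus 5-aza-dC sensitizer; compound: one concentration, pinned; timing: compounds 3 days, fix/stain 15 min at room temperature; benchmarks: positive control ellipticine, 6 µM final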
FN deposition inh: inhibitors of fibronectin matrix deposition, primary screen, AH1F cells, Alexa488-fibronectin fluorescence, plate reader; AH1F fibroblasts, overnight; 350,000 compounds, 0.086% hits; inhibition, % at 12.6 µM;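 active = mean inhibition across replicates of 30% or more, regardless of how many single replicates reach that level; inconclusive = mean under 30% yet at least half of replicates reach 30%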
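Material: AH1F fibroblast monolayer depositing Alexa488-labelled fibronectin into matrix | Input: 10000 AH1F cells/well | Medium: DMEM plus 2% serum, read in PBS | Reagent: Alexa488-fibronectin, 24 nM final in well | Compound dosing: One dose per compound, pinned | Schedule: 1 h adhesion, overnight exposure | Measured by: Fluorescence at 485 nm excitation, 525 nm emission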
PGC1a acetyl inh: inhibitors of PGC1a acetylation signal, primary screen, cell-based, U2OS, AlphaScreen, inhibitor mode | AlphaScreen anti-acetyl-lysine; with virally co-expressed GCN5 acetyltransferase | inhibition, % at 15.6 µM | 350,000 compounds, 0.17% hits | AID 651687, 2012;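 active = every replicate shows inhibition of at least 40%; inconclusive = mean inhibition at least 40% but some replicate below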
Each line names hits and unclear results; the compound was inactive in the other large screens. In the library only some 1.9% were active in any assay of this set; here they are far more common.

CCCC(=O)Nc1ccc2c(c1)C(=O)N(C)[C@@H]1CC[C@H](CC(=O)NCCN3CCCCC3)O[C@H]1CO2	none (no result: Cneo AK release, DENV2 CPE rescue)
NC1=C(Cl)C(=O)c2ccc(S(N)(=O)=O)cc2C1=O	FN deposition inh 31 (no result: PGC1a acetyl inh)
Cc1noc(C)c1NC(=O)N(C)C[C@H]1OCCCC[C@H](C)Oc2ccc(NC(=O)Cc3ccccc3)cc2C(=O)N([C@@H](C)CO)C[C@H]1C	none (no result: FN deposition inh)
Cc1noc(C)c1S(=O)(=O)Nc1ccc2c(c1)CC(=O)N([C@H](C)CO)C[C@H](C)[C@@H](CN(C)S(=O)(=O)c1cn(C)cn1)O2	Cneo AK release 110 (no result: FN deposition inh)
COCCN1C(=O)CN(S(C)(=O)=O)CC1(C)C(=O)Nc1ccc2c(c1)OCCO2 (stereo not drawn)	DENV2 CPE rescue 33 (no result: Cneo AK release, PGC1a acetyl inh)
Cc1ccc(S(=O)(=O)c2ccc([N+](=O)[O-])o2)cc1	FN deposition inh 48.6 (no result: Cneo AK release, PGC1a acetyl inh)
CN1c2ccc(-c3ccccc3)cc2[C@H]2[C@H](CCN2C(=O)Cc2ccccn2)[C@@H]1CO	none
Cc1cc(C)n(-c2ccc(NC(=O)C3CCCCN3C(=O)c3occc3C)cc2)n1 (stereo not drawn)	none (no result: PGC1a acetyl inh)
O=c1c2cc(Br)ccc2[nH]c(=S)n1Cc1ccccn1	DENV2 CPE rescue 31 (no result: Cneo AK release, PGC1a acetyl inh)
Cc1cccc(-c2ccc([C@@H]3[C@H]4CN(C(=O)c5cnccn5)CC(=O)N4[C@H]3CO)cc2)c1	none (no result: Cneo AK release, DENV2 CPE rescue, F508del corr, FN deposition inh, PGC1a acetyl inh)
COCC(=O)N1CC2(C1)CN(C(=O)NC1CCCC1)[C@H](CO)c1c2c2ccc(OC)cc2n1C	DENV2 CPE rescue 68 (no result: Cneo AK release)
C=CCN(CC=C)C(=S)Nc1ccc(OC)c(OC)c1	F508del corr 13
C[C@@H]1CN([C@H](C)CO)C(=O)c2cc(NC(=O)Nc3ccc(C(F)(F)F)cc3)ccc2O[C@@H](C)CCCCO[C@H]1CN(C)S(=O)(=O)c1ccc(Cl)cc1	none
N#Cc1cc(Sc2ccccn2)c([N+](=O)[O-])cc1C#N	F508del corr 12.5
COc1ccc2c3c(n(C)c2c1)[C@@H](CO)N(C(=O)c1cccnc1)CC31CCN(S(=O)(=O)c2ccccc2)CC1	DENV2 CPE rescue 39.1 (no result: Cneo AK release, FN deposition inh)
CCNC(=O)Nc1ccc2c(c1)C(=O)N(C)[C@@H]1CC[C@H](CC(=O)NCc3ccc(F)cc3)O[C@H]1CO2	DENV2 CPE rescue 54.8
CCc1nnc(NC(=O)c2ccc(F)c(S(=O)(=O)N3CCCCC3)c2)s1	DENV2 CPE rescue 69 (no result: PGC1a acetyl inh)
CCCCc1nc2cc(C(=O)NCc3cn(C)nc3C)ccc2o1	DENV2 CPE rescue 47
CCCC#Cc1ccc([C@H]2[C@@H](CO)N3CCCCN(Cc4ccncc4)C[C@H]23)cc1	none (no result: FN deposition inh)
CC(C)(C)OC(=O)N1CCC[C@@H]1C(=O)NCc1ccccc1	none (no result: Cneo AK release, PGC1a acetyl inh)
O=c1c2cc(Br)ccc2[nH]c(=S)n1Cc1ccccc1	none
COc1ccccc1C(=O)NCCC(=O)NCCOc1ccccc1	none
COCC(=O)N1CC2(C1)CN(C(=O)c1ccccn1)[C@H](CO)c1c2c2ccc(OC)cc2n1C	none (no result: Cneo AK release, DENV2 CPE rescue, F508del corr, FN deposition inh, PGC1a acetyl inh)
COc1ccc(CC(=O)NC2CCCCCC2)c(OC)c1	DENV2 CPE rescue 64 (no result: PGC1a acetyl inh)
Cc1noc(C)c1S(=O)(=O)N(C)C[C@H]1Oc2ccc(NC(=O)Cc3cn(C)c4ccccc34)cc2CC(=O)N([C@H](C)CO)C[C@@H]1C	none (no result: FN deposition inh)
COCC(=O)N1CC2(CN(Cc3nccs3)C2)c2c(n(C)c3cc(OC)ccc23)[C@H]1CO	none (no result: Cneo AK release, FN deposition inh)
CCN1CCN(c2ncnc3c2cnn3-c2ccc(Cl)cc2)CC1	DENV2 CPE rescue 50.5
COCCNC(=O)C[C@@H]1C[C@H]2c3cc(NC(=O)C4CCC4)ccc3O[C@H]2[C@H](CO)O1	none (no result: FN deposition inh)
CCOC(=O)[C@@H]1[C@H]2COc3ccc(Br)cc3[C@@H]2N2C(=O)N(c3ccc(F)cc3)C(=O)[C@@]12C	none
COc1ccc(S(=O)(=O)Nc2ccc3c(c2)CC(=O)N([C@@H](C)CO)C[C@H](C)[C@@H](CN(C)S(=O)(=O)c2ccccc2)O3)cc1	none (no result: FN deposition inh)
COc1ccc(-c2cn(CC[C@@H]3CC[C@H](NC(=O)Nc4ccc(F)cc4)[C@@H](CO)O3)nn2)cc1	DENV2 CPE rescue 50 (no result: Cneo AK release, PGC1a acetyl inh)
COc1cccc(NC(=O)Cc2cn(C)c3ccccc23)c1	none (no result: DENV2 CPE rescue, F508del corr, Xi reactivation, FN deposition inh)
COc1ccc(NC(=O)Nc2ccc3c(c2)[C@H]2C[C@@H](CC(=O)N(C)C)O[C@H](CO)[C@H]2O3)cc1	none
CNC[C@H]1Oc2ccc(NC(=O)Nc3ccc(C(F)(F)F)cc3)cc2CC(=O)N([C@H](C)CO)C[C@H]1C	none
C[C@@H]1CN([C@@H](C)CO)C(=O)c2cc(NC(=O)CCC(F)(F)F)ccc2O[C@@H](C)CCCCO[C@H]1CN(C)C	none (no result: Cneo AK release, DENV2 CPE rescue, FN deposition inh)
COc1ccc(S(=O)(=O)Nc2cccc3c2O[C@@H](CN(C)C(=O)Nc2ccc4c(c2)OCO4)[C@@H](C)CN([C@H](C)CO)C3=O)cc1	DENV2 CPE rescue 21
C[C@H](CO)N1C[C@H](C)[C@@H](CN(C)S(=O)(=O)c2ccc(Cl)cc2)OCCCC[C@H](C)Oc2ccc(NC(=O)Nc3ccc4c(c3)OCO4)cc2C1=O	none
C[C@@H]1CN([C@H](C)CO)C(=O)c2cc(NC(=O)Nc3cccc4ccccc34)ccc2O[C@@H](C)CCCCO[C@@H]1CN(C)CC1CCCCC1	DENV2 CPE rescue 45 (no result: FN deposition inh)
COC(=O)C[C@H]1CC[C@H](NS(=O)(=O)c2ccc(OC)cc2)[C@H](CO)O1	none
CCO[C@H]1OC(C(=O)NCc2nc3ccccc3[nH]2)=C[C@@H](C)[C@@H]1CCCO	none
O=c1cc(CSc2nnc(-c3ccccc3)o2)c2ccccc2[nH]1	DENV2 CPE rescue 76
C[C@@H]1CCCCO[C@@H](CN(C)S(=O)(=O)c2ccccc2)[C@H](C)CN([C@H](C)CO)C(=O)c2cc(NS(=O)(=O)c3ccc(F)cc3)ccc2O1	none
